Test results: ChEMBL document CHEMBL3351752, “Discovery and in vivo evaluation of alcohol-containing benzothiazoles as potent dual-targeting bacterial DNA supercoiling inhibitors” (Bioorg Med Chem Lett, 2014)
In brackets after ≈: the same amount, converted by molar mass. Activity calls are given as the source filed them. The calls are words filed in the database; no cut-off is given here.

Columns and labels:
Staphylococcus aureus [1] = test: Antimicrobial activity against methicillin-sensitive Staphylococcus aureus infected in neutropenic mouse assessed as log reduction in colony forming units at 30 mg/kg, iv administered as single dose measured 24 hrs post infection relative to control; format: functional, organism-based; set-up: dose 30 mg/kg
Procedure, shortened: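 Thigh infection in neutropenic female CD-1 mice (18–22 g), made neutropenic with ip cyclophosphamide (150 mg/kg day −4, 100 mg/kg day −1). Thighs inoculated with about 2 × 10^5 CFU of MSSA S. aureus ATCC 19636 from fresh overnight culture. Single iv dose at 30 mg/kg. Thighs harvested at 24 h, homogenized in saline on ice, serial dilutions plated on charcoal plates, colonies counted; log CFU reduction taken versus matched controls.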

Staphylococcus aureus [2] = test: Antimicrobial activity against Staphylococcus aureus ATCC 19636 infected in neutropenic mouse assessed as reduction in colony forming units at 30 mg/kg, iv administered as single dose measured 24 hrs post infection relative to control; format: functional, organism-based; set-up: dose 30 mg/kg
Staphylococcus aureus [3] = test: Antimicrobial activity against methicillin-sensitive Staphylococcus aureus infected in neutropenic mouse assessed as log reduction in colony forming units at 30 mg/kg, iv administered at 2, 4 and 6 hrs post-inoculation measured 24 hrs post infection relative to control; format: functional
Streptococcus pyogenes [4] = test: Antimicrobial activity against Streptococcus pyogenes harboring ParE A53S mutant assessed as growth inhibition; format: functional
Staphylococcus aureus [5] = test: Antimicrobial activity against methicillin-sensitive Staphylococcus aureus infected in neutropenic mouse assessed as log reduction in colony forming units at 100 mg/kg, iv administered at 2, 4 and 6 hrs post-inoculation measured 24 hrs post infection relative to control; format: functional
Staphylococcus aureus [6] = test: Antimicrobial activity against Staphylococcus aureus harboring GyrB T173N mutant assessed as growth inhibition; format: functional
Staphylococcus aureus [7] = test: Antibacterial activity against Staphylococcus aureus ATCC 29213 assessed as growth inhibition in presence of 50% horse serum; format: functional
Staphylococcus aureus [8] = test: Ratio of MIC for Staphylococcus aureus ATCC 29213 assessed as growth inhibition in presence of 50% horse serum to MIC for Staphylococcus aureus ATCC 29213 assessed as growth inhibition; format: functional
Streptococcus pyogenes [9] = test: Antibacterial activity against Streptococcus pyogenes 51339 assessed as growth inhibition; format: functional
Haemophilus influenzae = test: Antibacterial activity against Haemophilus influenzae 49247 assessed as growth inhibition; format: functional
Staphylococcus aureus [10] = test: Antibacterial activity against Staphylococcus aureus ATCC 29213 assessed as growth inhibition; format: functional
Staphylococcus aureus [11] = test: Antimicrobial activity against methicillin-sensitive Staphylococcus aureus infected in neutropenic mouse assessed as reduction in colony forming units administered iv at 2, 4 and 6 hrs post-inoculation measured 24 hrs post infection relative to control; format: functional, organism-based
Staphylococcus aureus [12] = test: Antimicrobial activity against Staphylococcus aureus ATCC 19636 infected in neutropenic mouse assessed as reduction in colony forming units at 25 mg/kg, iv administered as single dose measured 24 hrs post infection relative to control; format: functional, organism-based; set-up: dose 25 mg/kg
Staphylococcus aureus [13] = test: Antimicrobial activity against Staphylococcus aureus ATCC 19636 infected in neutropenic mouse assessed as reduction in colony forming units at 100 mg/kg, po administered as single dose measured 24 hrs post infection relative to control; format: functional, organism-based; set-up: dose 100 mg/kg
[14] = Fraction unbound in mouse plasma by ultracentrifugation; format: ADME, cell-free
Procedure, shortened: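 Compound at 10 µM (1% DMSO) was equilibrated in neat plasma at 37 °C for 60 min. Duplicate aliquots were ultracentrifuged at 250,000g for 4.2 h at 37 °C. Free compound in the plasma-water supernatant was compared with uncentrifuged samples incubated alike. Uncentrifuged samples kept at 20 °C checked degradation, and diltiazem served as stability control. Analysis was by LCMS.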

Staphylococcus aureus [15] = test: Inhibition of Staphylococcus aureus DNA gyrase ATPase subunit GyrA2/GyrB2 after 60 mins by malachite green staining assay

CN[C@H](CC(C)C)C(=O)N[C@H]1C(=O)N[C@@H](CC(N)=O)C(=O)N[C@H]2C(=O)N[C@H]3C(=O)N[C@H](C(=O)N[C@H](C(=O)O)c4cc(O)cc(O)c4-c4cc3ccc4O)[C@H](O)c3ccc(c(Cl)c3)Oc3cc2cc(c3O[C@@H]2O[C@H](CO)[C@@H](O)[C@H](O)[C@H]2O[C@H]2C[C@](C)(N)[C@H](O)[C@H](C)O2)Oc2ccc(cc2Cl)[C@H]1O
Activity (Staphylococcus aureus [1]): Active

CO[C@@H]1[C@@H](OC(N)=O)[C@@H](O)[C@H](Oc2ccc3c(O)c(NC(=O)c4ccc(O)c(CC=C(C)C)c4)c(=O)oc3c2C)OC1(C)C
Activity (Staphylococcus aureus [2]): Active

CCNC(=O)Nc1nc2cc(-c3cnc(N4CCC(CC)(C(=O)O)CC4)nc3)cc(-c3ccccn3)c2s1
FC (Staphylococcus aureus [3]): <3
MIC (Streptococcus pyogenes [4]): 0.5 µg/mL (≈ 0.94 µM)
FC (Staphylococcus aureus [5]): 4
MIC (Staphylococcus aureus [6]): 0.25 µg/mL (≈ 0.47 µM)
MIC (Staphylococcus aureus [7]): 4 µg/mL
Ratio (Staphylococcus aureus [8]): 64
MIC (Streptococcus pyogenes [9]): 0.06 µg/mL (≈ 0.113 µM)
MIC (Haemophilus influenzae): 4 µg/mL (≈ 7.52 µM)
MIC (Staphylococcus aureus [10]): 0.06 µg/mL (≈ 0.113 µM)
Activity (Staphylococcus aureus [11]): Dose-dependent effect

CC(=O)NC[C@H]1CN(c2ccc(N3CCOCC3)c(F)c2)C(=O)O1
Activity (Staphylococcus aureus [12]): Active

CCNC(=O)Nc1nc2cc(-c3cnc(N4CCC(CC)(C(=O)O)CC4)nc3)cc(/C=N/OC)c2s1
FC (Staphylococcus aureus [3]): <3
FC (Staphylococcus aureus [5]): 4
MIC (Staphylococcus aureus [10]): 0.12 µg/mL (≈ 0.235 µM)
Activity (Staphylococcus aureus [11]): Dose-dependent effect

CCNC(=O)Nc1nc2cc(-c3cnc(C(C)(C)O)nc3)cc(-c3ccccn3)c2s1
MIC (Streptococcus pyogenes [4]): 1 µg/mL (≈ 2.3 µM)
MIC (Staphylococcus aureus [6]): 0.25 µg/mL (≈ 0.575 µM)
Activity (Staphylococcus aureus [2]): Active
Activity (Staphylococcus aureus [13]): Active
MIC (Staphylococcus aureus [7]): 0.25 µg/mL
Ratio (Staphylococcus aureus [8]): 4
MIC (Streptococcus pyogenes [9]): 0.12 µg/mL (≈ 0.276 µM)
fraction unbound [14]: 0.051
MIC (Haemophilus influenzae): 1 µg/mL (≈ 2.3 µM)
MIC (Staphylococcus aureus [10]): 0.06 µg/mL (≈ 0.138 µM)
inhibitory concentration (Staphylococcus aureus [15]): 0.006 µg/mL
